Measurements taken from ChEMBL document CHEMBL3867447, “Cytotoxic 14-Membered Macrolides from a Mangrove-Derived Endophytic Fungus, Pestalotiopsis microspora” (J Nat Prod, 2016).

How the values were obtained:
[1] = Cytotoxicity against mouse L5178Y cells by MTT assay; format: functional, cell-based
In short: (§1)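 MTT assay on mouse lymphoma L5178Y and human ovarian cancer A2780 cells, as in the earlier reports the paper cites. Positive controls were kahalalide F for L5178Y and cisplatin for A2780. Negative control was medium with 0.1% DMSO. Results are given as IC50 in μM.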

[2] = Cytotoxicity against human A2780 cells by MTT assay; format: functional, cell-based; in short: as §1

SMILES	IC50 [1] [µM]	IC50 [2] [µM]
C[C@H]1CCC/C=C/[C@H](O)/C=C\[C@H](O)/C=C/C(=O)O1	21	> 50
C[C@H]1CCC[C@@H](O)/C=C/C=C\[C@@H](O)/C=C/C(=O)O1	3.9	12
C[C@H]1CCC/C=C\[C@H](O)[C@H]2O[C@H]2[C@H](O)/C=C/C(=O)O1	> 50	> 50
C[C@H]1CCCCC[C@H](O)CC[C@H](O)/C=C/C(=O)O1	39	> 50
C[C@H]1CCC[C@@H](O)/C=C/C=C\[C@H](O)/C=C/C(=O)O1	3.4	1.2
CO[C@H]1/C=C\CCC[C@H](C)OC(=O)/C=C/[C@@H](O)/C=C\1	0.7	28
C[C@H]1CCC/C=C\[C@H](O)/C=C\[C@H](O)/C=C/C(=O)O1	21	43
CO[C@H]1/C=C/C=C\C(=O)CCC(=O)O[C@@H](C)CCC1	11	> 50
C[C@H]1CCC/C=C/[C@H](O)[C@H]2O[C@H]2[C@H](O)/C=C/C(=O)O1	> 50	> 50
C[C@H]1CCC[C@@H](O)/C=C/C=C\C(=O)CCC(=O)O1	> 50	36
C/C=C1\NC(=O)[C@H](Cc2ccccc2)NC(=O)[C@H](C(C)C)NC(=O)[C@@H]([C@@H](C)CC)NC(=O)[C@@H](NC(=O)[C@H](NC(=O)[C@H](CCCN)NC(=O)[C@H]2CCCN2C(=O)[C@@H](NC(=O)[C@H](NC(=O)[C@@H](NC(=O)[C@@H](NC(=O)CCCC(C)C)C(C)C)[C@@H](C)O)C(C)C)C(C)C)[C@@H](C)CC)[C@@H](C)OC(=O)[C@H](C(C)C)NC1=O	4.3	
CO[C@H]1/C=C\CCC[C@H](C)OC(=O)CCC(=O)/C=C\1	5.6	> 50
